This is an account of results in PubChem BioAssay.

Active and inactive are the calls of the source.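 Rule for the calls, unless noted: active = GFP response above 150% of the DMSO level; inconclusive = fewer than 70 events counted for a yeast strain; inactive = the rest.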

The nature of assay [1]: RPL19A-GFP modulators, yeast TOR pathway, confirmation, cell-based, S. cerevisiae, flow cytometry, cherry picks, mother/daughter gates (AID 2270;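 active = GFP response below 50% of the DMSO control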). Particulars: S. cerevisiae RPL19A-GFP strain, 3 h, at 10 µM, stronger effect = lower value, 100 = same GFP as DMSO wells. (In general: Flow cytometry measures light scatter and fluorescence of single cells or particles in a stream.)
The nature of assay [2]: LAP4-GFP expression modulators in yeast, confirmation, cell-based, cherry picks, flow cytometry, mother/daughter gates (AID 2271;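 active = GFP response above 150% of the DMSO control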;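 note: ratio of sample to DMSO plate mean so 100% equals DMSO level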). Conditions: S. cerevisiae LAP4-GFP strain, 3 h, at 10 µM, stronger effect = higher value, 100 means same as DMSO control. The gist of the method: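 Material: Alexa 633-stained baker's yeast GFP-fusion strain; Compound dosing: single test-compound dose, 10 µM final; Incubation: 30 °C, 3 h compound incubation, rotating; Detection: HT flow cytometry, GFP fluorescence channel; Control set: positive rapamycin (400 ng/mL), negative DMSO.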

Assay [3] is described as follows: modulators of MEP2-GFP levels in yeast, confirmation, S. cerevisiae, flow cytometry GFP, cherry picks (AID 2272;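 active = GFP response above 150% of the DMSO control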;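 note: ratio of well signal to plate DMSO mean so 100% equals DMSO level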). Conditions: S. cerevisiae MEP2-GFP strain, 3 h, at 10 µM, stronger effect = higher value.
Assay [4] in a line: AGP1-GFP expression modulators, hit retest, confirmation, cell-based, flow cytometry, S. cerevisiae, cherry picks (AID 2273).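 Note: median GFP channel fluorescence over the whole cell population gate.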 Conditions: S. cerevisiae AGP1-GFP strain, 3 h, at 10 µM.
A short description of assay [5]: modulators of CIT2-GFP expression in yeast, confirmation, S. cerevisiae, GFP fusion, cherry picks, mother/daughter gates (AID 2274). Conditions: S. cerevisiae CIT2-GFP strain, flow cytometry, 3 h, at 10 µM, stronger effect = higher value.
The mark [6] stands for this setting: measured here: daughter cell gate.
[7] abbreviates: measured here: mother cell gate.
Setting [8] is: measured here: daughter cell gate response.
[9] abbreviates: measured here: mother cell gate response.

For the compound `O=C(Nc1nccs1)C(c1ccccc1)N1CCCCC1` (configuration not stated), the GFP response vs DMSO is 103% (inactive) in assay [1], 100% in assay [1] (setting [6]), 104% in assay [1] (setting [7]) and 103% (inactive) in assay [3]. Moreover, the GFP response relative to DMSO is 93.1% (inactive) in assay [2], 94.2% in assay [2] (setting [8]) and 93.1% in assay [2] (setting [9]). The GFP response, % of DMSO was 101% (inactive) in assay [4], 94.4% (inactive) in assay [5], 92% in assay [5] (setting [6]) and 94.4% in assay [5] (setting [7]).

Turning to `Cc1nc(C)c(-c2csc(NCCc3ccccc3)n2)s1`, the GFP response vs DMSO is 96.7% (inactive) in assay [1], 96.4% in assay [1] (setting [6]), 95.9% in assay [1] (setting [7]) and 112% (inactive) in assay [3]. Further, the GFP response relative to DMSO was 112% (inactive) in assay [2], 105% in assay [2] (setting [8]) and 113% in assay [2] (setting [9]). Also, the GFP response, % of DMSO in assay [4] was 96.6% (inactive); in assay [5], 108% (inactive); in assay [5] (setting [6]) it was 110%; in assay [5] (setting [7]) it was 107%.

With `Clc1cccc(Cn2ncc3ccccc32)c1`, the GFP response vs DMSO in assay [1] is 95% (inactive); in assay [1] (setting [6]), 95.1%; in assay [1] (setting [7]), 94.9%; in assay [3], 92% (inactive). For the same compound, the GFP response relative to DMSO in assay [2] was 103% (inactive); in assay [2] (setting [8]), 102%; in assay [2] (setting [9]) it was 103%. In addition, the GFP response, % of DMSO in assay [4] was 94.1% (inactive); in assay [5], 95.5% (inactive); in assay [5] (setting [6]), 95.4%; in assay [5] (setting [7]) it was 95%.

With `COc1ccc(C2c3c(oc4ccccc4c3=O)C(=O)N2CCN2CCOCC2)cc1OC` (configuration not stated), the GFP response vs DMSO was 103% (inactive) in assay [1], 95.3% in assay [1] (setting [6]), 101% in assay [1] (setting [7]) and 172% (inactive) in assay [3]. Moreover, the figures for the GFP response relative to DMSO in assay [2], in assay [2] (setting [8]) and in assay [2] (setting [9]) were 119% (inactive), 116% and 114%, respectively. Besides, the GFP response, % of DMSO in assay [4] is 105% (inactive); in assay [5], 129% (inactive); in assay [5] (setting [6]), 116%; in assay [5] (setting [7]), 113%.

`Cc1ccc(/C=C2/NC(=O)N(Cc3ccccc3)C2=O)o1`: the GFP response vs DMSO is 98.4% (inactive) in assay [1], 99.8% in assay [1] (setting [6]), 98.8% in assay [1] (setting [7]) and 101% (inactive) in assay [3]. For the same compound, the figures for the GFP response relative to DMSO in assay [2], in assay [2] (setting [8]) and in assay [2] (setting [9]) were 112% (inactive), 110% and 113%, respectively. Also, the GFP response, % of DMSO was 101% (inactive) in assay [4], 103% (inactive) in assay [5], 105% in assay [5] (setting [6]) and 101% in assay [5] (setting [7]).

With `CCCN1CCN(C(=O)c2oc3ccccc3c2NC(=O)COc2ccc(OC)cc2)CC1`, the GFP response vs DMSO in assay [1] was 98.6% (inactive); in assay [1] (setting [6]), 100%; in assay [1] (setting [7]) it was 99.8%; in assay [3], 102% (inactive). Further, the results for the GFP response relative to DMSO in assay [2], in assay [2] (setting [8]) and in assay [2] (setting [9]) were 95.4% (inactive), 96% and 95.1%, respectively. Also, the GFP response, % of DMSO in assay [4] is 98.1% (inactive); in assay [5], 105% (inactive); in assay [5] (setting [6]), 106%; in assay [5] (setting [7]), 106%.

As for `CC(OC(=O)CSc1ccc([N+](=O)[O-])cc1)C(=O)NCc1ccccc1` (configuration not stated), the GFP response vs DMSO in assay [1] was 101% (inactive); in assay [1] (setting [6]), 101%; in assay [1] (setting [7]), 101%; in assay [3], 100% (inactive). The GFP response relative to DMSO was 99.8% (inactive) in assay [2], 102% in assay [2] (setting [8]) and 100% in assay [2] (setting [9]). The GFP response, % of DMSO in assay [4] was 98% (inactive); in assay [5], 97.8% (inactive); in assay [5] (setting [6]) it was 96.5%; in assay [5] (setting [7]), 96.6%.

In the case of `Cc1c([N+](=O)[O-])cnc(Sc2ccccc2)c1[N+](=O)[O-]`, the GFP response vs DMSO is 100% (inactive) in assay [1], 96.9% in assay [1] (setting [6]), 98.9% in assay [1] (setting [7]) and 102% (inactive) in assay [3]. The GFP response relative to DMSO is 124% (inactive) in assay [2], 120% in assay [2] (setting [8]) and 127% in assay [2] (setting [9]). In addition, the GFP response, % of DMSO in assay [4] is 97.6% (inactive); in assay [5], 101% (inactive); in assay [5] (setting [6]), 101%; in assay [5] (setting [7]), 99.7%.

Regarding `O=C(/C=C/c1cc(Br)ccc1O)c1ccco1`, the GFP response vs DMSO in assay [1] is 99.9% (inactive); in assay [1] (setting [6]), 101%; in assay [1] (setting [7]) it was 99%; in assay [3] it was 122% (inactive). The figures for the GFP response relative to DMSO in assay [2], in assay [2] (setting [8]) and in assay [2] (setting [9]) were 151% (active), 135% and 153%, respectively. Moreover, the GFP response, % of DMSO in assay [4] is 100% (inactive); in assay [5], 95% (inactive); in assay [5] (setting [6]), 98.3%; in assay [5] (setting [7]), 91%.

Regarding `Cc1nnc(NC(=O)c2ccc(S(=O)(=O)N(C)Cc3ccccc3)cc2)o1`, the GFP response vs DMSO in assay [1] was 98.4% (inactive); in assay [1] (setting [6]) it was 98.1%; in assay [1] (setting [7]), 98.2%; in assay [3] it was 102% (inactive). Moreover, the figures for the GFP response relative to DMSO in assay [2], in assay [2] (setting [8]) and in assay [2] (setting [9]) were 101% (inactive), 99.2% and 101%, respectively. The GFP response, % of DMSO in assay [4] was 91.2% (inactive); in assay [5], 103% (inactive); in assay [5] (setting [6]) it was 101%; in assay [5] (setting [7]), 102%.

As to `O=[N+]([O-])c1cc(C(F)(F)F)ccc1NCCc1ccccn1`, the GFP response vs DMSO in assay [1] was 98.8% (inactive); in assay [1] (setting [6]), 99.3%; in assay [1] (setting [7]), 99.7%; in assay [3] it was 102% (inactive). For the same compound, the GFP response relative to DMSO in assay [2] was 96.5% (inactive); in assay [2] (setting [8]), 92.2%; in assay [2] (setting [9]) it was 96.5%. The GFP response, % of DMSO in assay [4] was 98.9% (inactive); in assay [5], 106% (inactive); in assay [5] (setting [6]), 106%; in assay [5] (setting [7]) it was 106%.

As for `CCOc1ccc(N2C(=O)CC(SCCN)C2=O)cc1` (configuration not stated), the GFP response vs DMSO in assay [1] is 97.6% (inactive); in assay [1] (setting [6]), 98.9%; in assay [1] (setting [7]), 96.6%; in assay [3], 105% (inactive). For the same compound, the GFP response relative to DMSO in assay [2] is 97.9% (inactive); in assay [2] (setting [8]) it was 99.2%; in assay [2] (setting [9]), 97.2%. The GFP response, % of DMSO was 92.3% (inactive) in assay [4], 98.3% (inactive) in assay [5], 99.1% in assay [5] (setting [6]) and 98.5% in assay [5] (setting [7]).

As to `COCCN(CCOC)S(=O)(=O)c1ccc(C(=O)Nc2nnc(C3CC3)o2)cc1`, the GFP response vs DMSO in assay [1] was 101% (inactive); in assay [1] (setting [6]), 99.8%; in assay [1] (setting [7]), 101%; in assay [3] it was 100% (inactive). Also, the GFP response relative to DMSO was 93.8% (inactive) in assay [2], 94.1% in assay [2] (setting [8]) and 95.2% in assay [2] (setting [9]). Moreover, the GFP response, % of DMSO in assay [4] is 101% (inactive); in assay [5], 106% (inactive); in assay [5] (setting [6]), 105%; in assay [5] (setting [7]) it was 106%.

For `O=C(Cn1cc(/C=C\[N+](=O)[O-])c2ccccc21)Nc1ccccc1`, the GFP response vs DMSO in assay [1] was 97.4% (inactive); in assay [1] (setting [6]), 97.4%; in assay [1] (setting [7]), 97.6%; in assay [3], 98.3% (inactive). Moreover, the GFP response relative to DMSO in assay [2] is 94.1% (inactive); in assay [2] (setting [8]), 94.4%; in assay [2] (setting [9]), 94%. For the same compound, the GFP response, % of DMSO in assay [4] was 94.7% (inactive); in assay [5], 99.7% (inactive); in assay [5] (setting [6]) it was 101%; in assay [5] (setting [7]), 99.7%.

As to `CC(C)c1nnc(NC(=O)c2nc(S(=O)(=O)Cc3ccc(F)cc3)ncc2Cl)s1`, the GFP response vs DMSO was 95.8% (inactive) in assay [1], 96% in assay [1] (setting [6]), 96.9% in assay [1] (setting [7]) and 99.5% (inactive) in assay [3]. Also, the values for the GFP response relative to DMSO in assay [2], in assay [2] (setting [8]) and in assay [2] (setting [9]) were 101% (inactive), 102% and 99.5%, respectively. The GFP response, % of DMSO in assay [4] is 102% (inactive); in assay [5], 99.3% (inactive); in assay [5] (setting [6]), 100%; in assay [5] (setting [7]) it was 100%.

For the compound `O=C(COc1ccccc1[N+](=O)[O-])Nc1ccc(NC(=O)c2cc3ccccc3o2)cc1`, the GFP response vs DMSO is 100% (inactive) in assay [1], 98.9% in assay [1] (setting [6]), 99.3% in assay [1] (setting [7]) and 103% (inactive) in assay [3]. Further, the GFP response relative to DMSO in assay [2] is 88.7% (inactive); in assay [2] (setting [8]), 92%; in assay [2] (setting [9]) it was 88.9%. The GFP response, % of DMSO is 99.8% (inactive) in assay [4], 92.2% (inactive) in assay [5], 92.1% in assay [5] (setting [6]) and 91.8% in assay [5] (setting [7]).

For `CCC(C)(C)NC(=O)C(c1cccs1)N(CC1CCCO1)C(=O)Cn1nnc2ccccc21` (configuration not stated), the GFP response vs DMSO in assay [1] was 95.3% (inactive); in assay [1] (setting [6]) it was 95.9%; in assay [1] (setting [7]) it was 94.4%; in assay [3], 101% (inactive). Moreover, the values for the GFP response relative to DMSO in assay [2], in assay [2] (setting [8]) and in assay [2] (setting [9]) were 98.9% (inactive), 96% and 99.5%, respectively. Also, the GFP response, % of DMSO in assay [4] is 102% (inactive); in assay [5], 101% (inactive); in assay [5] (setting [6]), 105%; in assay [5] (setting [7]), 102%.
